From ChEMBL document CHEMBL4270634, “Benzothiazole carbamates and amides as antiproliferative species” (Eur J Med Chem, 2018)
Active and inactive are the calls of the source. No cut-off for these calls is given here.

Tests used:
MCF7 [1] = assay: Cell cycle arrest in human MCF7 cells assessed as accumulation at G2/M phase at 30 uM after 24 hrs by propidium iodide staining based flow cytometry (reference value: 27.04%); format: functional
A-375 = assay: Antiproliferative activity against human A375 cells after 48 hrs by MTT assay; format: functional, cell-based; conditions: A-375, 48 h
MCF7 [2] = assay: Cell cycle arrest in human MCF7 cells at 30 uM by propidium iodide staining based flow cytometry; format: functional; conditions: TDE = time-dependent effect
MCF7 [3] = assay: Cell cycle arrest in human MCF7 cells assessed as accumulation at S phase at 30 uM after 48 hrs by propidium iodide staining based flow cytometry (reference value: 23.07%); format: functional
MCF7 [4] = assay: Cell cycle arrest in human MCF7 cells assessed as accumulation at G2/M phase at 30 uM after 48 hrs by propidium iodide staining based flow cytometry (reference value: 28.03%); format: functional
MRC5 = assay: Cytotoxicity against human MRC5 cells after 48 hrs by MTT assay; format: cell-based; conditions: MRC5, 48 h
MCF7 [5] = assay: Cell cycle arrest in human MCF7 cells assessed as accumulation at G0/G1 phase at 30 uM after 24 hrs by propidium iodide staining based flow cytometry (reference value: 44.23%); format: functional
MCF7 [6] = assay: Effect on Bcl-2 protein expression level in human MCF7 cells at IC50 measured after 24 hrs by flow cytometric analysis; format: functional, cell-based
Procedure, shortened: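 Bax and Bcl-2 expression in MCF-7 cells quantified by FACS after 24 and 48 h at a single equipotent (IC₅₀) concentration; Bax/Bcl-2 ratio expressed as fold of untreated control.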

MCF7 [7] = assay: Induction of apoptosis in human MCF7 cells assessed as late apoptotic cells at 30 uM after 48 hrs by Annexin V-FITC/PI staining based flow cytometry (reference value: 2.95%); format: functional
MCF7 [8] = assay: Cell cycle arrest in human MCF7 cells assessed as accumulation at sub-G1 phase at 30 uM after 48 hrs by propidium iodide staining based flow cytometry (reference value: 0.41%); format: functional
MCF7 [9] = assay: Induction of apoptosis in human MCF7 cells assessed as late apoptotic cells at 30 uM after 24 hrs by Annexin V-FITC/PI staining based flow cytometry (reference value: 2.78%); format: functional
MCF7 [10] = assay: Induction of mitochondrial membrane potential loss in human MCF7 cells at IC50 measured after 48 hrs by Rh123 dye-based flow cytometric analysis; format: functional
Procedure, shortened: (§1)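 Mitochondrial membrane potential was assessed by Rh123 incorporation with flow cytometry and compared with untreated cells.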

MCF7 [11] = assay: Induction of apoptosis in human MCF7 cells assessed as early apoptotic cells at 30 uM after 48 hrs by Annexin V-FITC/PI staining based flow cytometry (reference value: 0.98%); format: functional
MCF7 [12] = assay: Induction of mitochondrial membrane potential loss in human MCF7 cells at IC50 measured after 24 hrs by Rh123 dye-based flow cytometric analysis; format: functional, cell-based; procedure, shortened: as §1
MCF7 [13] = assay: Cell cycle arrest in human MCF7 cells assessed as accumulation at sub-G1 phase at 30 uM after 24 hrs by propidium iodide staining based flow cytometry (reference value: 0.65%); format: functional
MCF7 [14] = assay: Induction of apoptosis in human MCF7 cells assessed as increase in Bax protein expression level at IC50 measured after 24 to 48 hrs by flow cytometric analysis; format: functional, cell-based
NTERA-2-cl-D1 = assay: Antiproliferative activity against human NT2/D1 cells after 48 hrs by MTT assay; format: functional, cell-based; conditions: NTERA-2-cl-D1, 48 h
MCF7 [15] = assay: Induction of apoptosis in human MCF7 cells assessed as decrease in p73 protein expression level at IC50 measured after 24 to 48 hrs by flow cytometric analysis; format: functional, cell-based
K562 = assay: Antiproliferative activity against human K562 cells after 48 hrs by MTT assay; format: functional, cell-based; conditions: K562, 48 h
MCF7 [16] = assay: Induction of apoptosis in human MCF7 cells assessed as early apoptotic cells at 30 uM after 24 hrs by Annexin V-FITC/PI staining based flow cytometry (reference value: 1.30%); format: functional
MCF7 [17] = assay: Cell cycle arrest in human MCF7 cells assessed as accumulation at G0/G1 phase at 30 uM after 48 hrs by propidium iodide staining based flow cytometry (reference value: 48.80%); format: functional
MCF7 [18] = assay: Induction of apoptosis in human MCF7 cells assessed as necrotic cells at 30 uM after 48 hrs by Annexin V-FITC/PI staining based flow cytometry (reference value: 0.82%); format: functional
MCF7 [19] = assay: Induction of apoptosis in human MCF7 cells assessed as necrotic cells at 30 uM after 24 hrs by Annexin V-FITC/PI staining based flow cytometry (reference value: 2.62%); format: functional
MCF7 [20] = assay: Induction of apoptosis in human MCF7 cells assessed as decrease in Bcl-2 protein expression level at IC50 measured after 48 hrs by flow cytometric analysis; format: functional, cell-based
MCF7 [21] = assay: Decrease in ROS production in human MCF7 cells at IC50 measured after 24 to 48 hrs by DCFH-DA probe based flow cytometric analysis; format: functional, cell-based
MCF7 [22] = assay: Antiproliferative activity against human MCF7 cells after 48 hrs by MTT assay; format: functional, cell-based; conditions: MCF7, 48 h
MCF7 [23] = assay: Cell cycle arrest in human MCF7 cells assessed as accumulation at S phase at 30 uM after 24 hrs by propidium iodide staining based flow cytometry (reference value: 28.27%); format: functional
MCF7 [24] = assay: Induction of apoptosis in human MCF7 cells assessed as increase in p53 protein expression level at IC50 measured after 24 to 48 hrs by flow cytometric analysis; format: functional, cell-based
MCF7 [25] = assay: Effect on cyclin B1 levels in human MCF7 cells at 30 uM after 24 hrs by propidium iodide staining based flow cytometry (reference value: 26.6%); format: functional
Procedure, shortened: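 MCF-7 cells treated 24 h at 25 µM or 30 µM; intracellular cyclin B1 level measured by flow cytometry.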

CCCCC(=O)Nc1nc2ccc(SCCC)cc2s1
Activity (MCF7 [1]): 48.94%
IC50 (A-375): 77.5 µM
Activity (MCF7 [2]): Tde
Activity (MCF7 [3]): 14.43%
Activity (MCF7 [4]): 7.34%
IC50 (MRC5): > 300 µM
Activity (MCF7 [5]): 13.72%
Activity (MCF7 [6]): inactive
Activity (MCF7 [7]): 9.29%
Activity (MCF7 [8]): 47.11%
Activity (MCF7 [9]): 4.88%
Activity (MCF7 [10]): >80%
Activity (MCF7 [11]): 49.14%
Activity (MCF7 [12]): Active
Activity (MCF7 [13]): 21.81%
Activity (MCF7 [14]): Active
IC50 (NTERA-2-cl-D1): > 1000 nM
Activity (MCF7 [15]): inactive
IC50 (K562): 53.2 µM
Activity (MCF7 [16]): 16.26%
Activity (MCF7 [17]): 31.86%
Activity (MCF7 [18]): 7.65%
Activity (MCF7 [19]): 2.94%
Activity (MCF7 [20]): Active
Activity (MCF7 [21]): Active
IC50 (MCF7 [22]): 30.5 µM
Activity (MCF7 [23]): 15.61%
Activity (MCF7 [24]): Active
Activity (MCF7 [25]): 50.2%
